Records with an inconclusive call do not appear.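 How the source made its calls, unless noted: active means inhibition over a set limit, the all-compound mean plus 3 SD, in both replicate runs; inconclusive means over that limit in just one replicate run; inactive means at or under that limit in both runs.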
Experiments:
[1] = OD615 S. cerevisiae growth inhibition, permissive medium, pilot counter-assay, permissive growth control for S. cerevisiae lifespan shortening project (AID 705;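 active means growth inhibition above 25% in both replicates, a cutoff set 3 SD above the mean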); conditions: OD615, 24 h, at 10 µM, active compounds read high
Summary of the method: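 assay system = Saccharomyces cerevisiae strain carrying genetically modified DeaD replicative-lifespan system | medium = SC raffinose/galactose permissive medium | dosing = 10 µM single dose, 0.25% DMSO | schedule = 24 h compound exposure at 30 °C after 4 h pre-growth | measured by = OD at 615 nm | read-out basis = growth inhibition from lowered OD615 after 24 h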

[2] = Restrictive medium S. cerevisiae growth inhibition, OD615, pilot screen of yeast lifespan reduction project, restrictive growth control (AID 706;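 active means growth inhibition above a set limit, 3 SD over mean compound inhibition, in both replicates, cut at about 43% in these data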;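 further: modified DeaD lifespan yeast strain shifted to restrictive glucose medium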); conditions: OD615, 48 h, at 10 µM, active compounds read high
Summary of the method: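 Buffer or medium: CSMM-D glucose medium. Material: genetically modified Saccharomyces cerevisiae, DeaD replicative lifespan assay strain. Times: 48 h compound exposure at 30 °C. Measured by: optical density at 615 nm.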

[3] = viability gain of MRP-1-high H69AR cells under doxorubicin, pilot screen, MRP-1 activator project, CellTiter-Glo, duplicate (AID 807;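 active means viability increase at or above a cutoff of the median across tested compounds plus 3 SD, cut at about 8.5% in these data, passing the limit was not always enough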;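 further: compound pretreatment 18-22 h then 72 h combined with doxorubicin; 0% = doxorubicin alone and 100% = vehicle without doxorubicin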); conditions: H69AR viability with doxorubicin, CellTiter-Glo luminescence; at 10 µM; active compounds read high
[4] = growth suppression of beta-catenin knockout HCT116, pilot screen, human colon tumor cells (AID 823;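 active means cell viability at or below a set limit in both duplicate runs, the limit being the all-compound median minus 4 SD, cut at about 23% in these data, passing the limit was not always enough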;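 further: 0% = wells killed by 20 µM Hyamine and 100% = untreated DMSO cell wells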); conditions: CellTiter-Glo, 60 h, at 10 µM, active compounds read low
[5] = growth suppression of PTEN-deleted HCT116, pilot screen, cell-based, HCT116 clonal line, CellTiter-Glo (AID 824;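 active means viability at or below 27.92% in each of two runs, the all-compound median minus 4 SD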;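 further: 0% = 20 µM Hyamine control and 100% = vehicle cell control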); conditions: 60 h, at 10 µM, active compounds read low
[6] = inhibitors of the yeast RAM network, pilot screen, dse1pr::URA3 reporter, 5-FOA selection (AID 869);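 further: 0% = DMSO wells with no growth and 100% = 10 µM 1-NA-PP1 with full growth; RAM network block rescues cells from 5-FOA so hits raise OD615 growth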; conditions: S. cerevisiae dse1pr::URA3 5-FOA growth, OD615, 2 d; at 10 µM; active compounds read high; strain carries analog-sensitive mutant Cbk1 kinase
[7] = RAM signaling pathway blockade in yeast – S. cerevisiae, Pdr1DBD-CYC8 efflux-inhibited sensitized strain, primary screen (AID 1298;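 active means RAM network inhibition above 8.4% in each of two replicates, 3 SD over the compound average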;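 further: 0% = DMSO untreated cells without growth and 100% = 10 µM 1-NA-PP1 full growth; higher means more yeast growth rescued from 5-FOA killing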); conditions: S. cerevisiae cbk1-as DSE1-URA3 strain, 5-FOA growth OD615, 2 d; at 50 µM; active compounds read high

CC(=O)C1=C(C)NC(SCC(N)=O)=C(C#N)C1c1cccnc1 (stereo not given)
inactive: growth inhibition [1] 6.58% | growth inhibition [2] 20.8% | viability increase [3] 1.67% | viability [4] 104% | viability [5] 101% | inhibition [6] 1.12% | RAM network inhibition [7] 1.65%

O=C(CSc1nccn1-c1cccc(Cl)c1)Nc1ccc2c(c1)OCCO2
inactive: growth inhibition [1] -11.7% | growth inhibition [2] 2.4% | viability increase [3] 6.11% | viability [4] 101% | viability [5] 93% | inhibition [6] 2.52% | RAM network inhibition [7] 3.35%

CCCC(=O)NCCCc1nc2ccccc2n1C
inactive: growth inhibition [1] -3.69% | growth inhibition [2] -0.54% | viability increase [3] -1.21% | viability [4] 97.1% | viability [5] 105% | inhibition [6] -0.03% | RAM network inhibition [7] 2.78%

O=C(O)C1C2C=CC3(CN(Cc4ccco4)C(=O)C13)O2 (stereo not given)
inactive: growth inhibition [1] -11.7% | growth inhibition [2] 4.86% | viability increase [3] -0.96% | viability [4] 112% | viability [5] 95.6% | inhibition [6] 0.815% | RAM network inhibition [7] -0.52%

CC1CCCN(c2nc3c(c(=O)[nH]c(=O)n3C)n2Cc2ccccc2Cl)C1 (stereo not given)
inactive: growth inhibition [1] -15.4% | growth inhibition [2] -35.9% | viability increase [3] -5.4% | viability [4] 84.9% | viability [5] 81% | inhibition [6] 0.485% | RAM network inhibition [7] 9.1%

Clc1ccc(Sc2oc(/C=N/n3cnnc3)cc2Br)cc1
inactive: growth inhibition [1] -0.475% | growth inhibition [2] 22.4% | viability increase [3] -8.12% | viability [4] 27.6% | viability [5] 50.5% | inhibition [6] 0.36% | RAM network inhibition [7] 1.69%

COc1ccc(C/C(O)=C(\C#N)c2nc3ccccc3[nH]2)cc1OC
inactive: growth inhibition [1] -4.85% | growth inhibition [2] 0.74% | viability increase [3] -1.93% | viability [4] 90.7% | viability [5] 87.7% | inhibition [6] 0.175% | RAM network inhibition [7] 3.13%

O=C1CCC(=O)N1c1ccc(CSc2nc3ccccc3[nH]2)cc1
inactive: growth inhibition [1] -4.96% | growth inhibition [2] -2.19% | viability increase [3] 0.79% | viability [4] 104% | viability [5] 92.9% | inhibition [6] 1.06% | RAM network inhibition [7] 2.24%

CCNc1nc(C)cc(COC)c1C#N
inactive: growth inhibition [1] -6.41% | growth inhibition [2] -0.29% | viability increase [3] -0.27% | viability [4] 97.7% | viability [5] 102% | inhibition [6] 1.4% | RAM network inhibition [7] -0.06%

COC(=O)c1ccsc1NC(=O)C1COc2ccccc2O1 (stereo not given)
inactive: growth inhibition [1] 6.25% | growth inhibition [2] 8.76% | viability increase [3] -1.07% | viability [4] 92.4% | viability [5] 85.5% | inhibition [6] 0.425% | RAM network inhibition [7] 8.05%

COC(=O)c1ccccc1NC(=O)c1cc(C2CC2)on1
inactive: growth inhibition [1] -8.38% | growth inhibition [2] 4.01% | viability increase [3] -3.29% | viability [4] 91.5% | viability [5] 90.8% | inhibition [6] 1.4% | RAM network inhibition [7] 5.95%

CC1(C)SCC2C(=O)N3C(CSC3(C)C)C(=O)N21 (stereo not given)
inactive: growth inhibition [1] 2.82% | growth inhibition [2] -6.7% | viability increase [3] 0.02% | viability [4] 107% | viability [5] 96.2% | inhibition [6] 1.5% | RAM network inhibition [7] 4.22%

O=C1c2ccccc2C(Nc2ccc3c(c2)OCO3)N1Cc1ccco1 (stereo not given)
inactive: growth inhibition [1] 5.28% | growth inhibition [2] -10.7% | viability increase [3] -4.48% | viability [4] 78% | viability [5] 73.3% | inhibition [6] 1.98% | RAM network inhibition [7] 2.26%

Cc1cnc(N)c2c(=O)oc3ccccc3c12
inactive: growth inhibition [1] -0.41% | growth inhibition [2] 24.5% | viability increase [3] -4.45% | viability [4] 103% | viability [5] 92.8% | inhibition [6] 1.61% | RAM network inhibition [7] 1.88%

CC1=C(C(=O)OC(C)C)C(c2c(O)ccc3ccccc23)NC(=O)N1 (stereo not given)
inactive: growth inhibition [1] 2.06% | growth inhibition [2] -6.33% | viability increase [3] -3.16% | viability [4] 93.9% | viability [5] 90.7% | inhibition [6] 1.88% | RAM network inhibition [7] 2.42%

From PubChem BioAssay
